Test results: ChEMBL document CHEMBL4411305, “5-Aminothiophene-2,4-dicarboxamide analogues as hepatitis B virus capsid assembly effectors” (Eur J Med Chem, 2019)
Calls of active or inactive are those of the source. The rule behind the calls is not given here.

Key:
HepG2 = assay: Cytotoxicity against human HepG2 cells assessed as reduction in cell viability incubated for 2 days prior to compound washout followed by compound redosing and measured after 2 days by XTT assay; assay type: cell-based; conditions: hepg2, 48 h
Hepatitis B virus [1] = assay: Binding affinity to HBV dimeric capsid protein C150 mutant expressed in Escherichia coli BL21 (DE3) at 20 uM by Sypro orange staining based RT-PCR analysis
Hepatitis B virus [2] = assay: Antiviral activity against HBV infected in human HepAD38 cells assessed as reduction in total DNA production incubated for 2 days prior to compound washout followed by compound redosing and measured after 2 days by dot-blot analysis; assay type: functional, organism-based
How it was run: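 HepAD38 cells seeded at 3 × 10^4/well in tetracycline medium; next day washed twice with PBS and given tet-free complete medium with 2-fold serial dilutions, 1% final DMSO, replaced with fresh compound medium after 2 days. After 2 more days cells lysed (NP-40), DNA alkali-denatured, dot-blotted, probed with DIG-labelled HBV probe; chemiluminescence densitometry, variable-slope fit; mean ± SD of ≥2 experiments.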

SMILES	CC50 (HepG2) [µM]	Activity (Hepatitis B virus [1])	EC50 (Hepatitis B virus [2]) [µM]
Cc1ccc(C(=O)Nc2sc(C(=O)Nc3ccccc3)c(C)c2C(N)=O)s1	> 100	Active	
Cc1c(C(=O)NCc2ccccc2)sc(N)c1C(N)=O		Active	10
Cc1c(C(=O)Nc2ccc(F)c(F)c2)sc(N)c1C(=O)NC1CCCC1		Active	> 10
Cc1nc(=O)c2c(C)c(C(=O)Nc3ccccc3)sc2[nH]1		inactive	
Cc1c(C(=O)Nc2ccccc2)sc(N)c1C(=O)NC1CCCC1		inactive	> 10
COc1ccc(NC(=O)c2sc(N)c(C(N)=O)c2C)cc1		Active	10
Cc1c(C(=O)Nc2ccccc2)sc(NC(=O)c2cn[nH]c2)c1C(N)=O	> 100	Active	
Cc1c(C(=O)Nc2ccc(F)c(C(F)(F)F)c2)sc(N)c1C(N)=O	> 100	Active	
NC(=O)c1c(N)sc2c1CCCN2C(=O)c1ccccc1		inactive	
Cc1c(C(=O)Nc2ccccc2)sc(NC(=O)c2nccs2)c1C(N)=O	> 100	Active	
Cc1c(C(=O)Nc2cc(F)c(F)c(Cl)c2)sc(N)c1C(N)=O	72	Active	
Cc1c(C(=O)Nc2ccc(C(F)(F)F)cc2)sc(N)c1C(N)=O		inactive	
Cc1c(C(=O)Nc2ccccc2)sc(NC(=O)c2ccsc2)c1C(N)=O	> 100	Active	
NC(=O)c1c(N)sc2c1CCCC2		inactive	
Cc1cc(NC(=O)c2c(N)sc(C(=O)Nc3ccccc3)c2C)ccc1F	40	Active	
Cc1c(C(=O)Nc2ccccc2)sc2[nH]c(Cc3ccccc3)nc(=O)c12		inactive	
Cc1c(C(=O)Nc2ccccc2)sc(N)c1C#N		inactive	
Cc1c(C(=O)Nc2ccccc2)sc(NC(=O)c2ccc(S(C)(=O)=O)cc2)c1C(N)=O	> 100	Active	

SMILES	CC50 (HepG2) [µM]	Activity (Hepatitis B virus [1])	EC50 (Hepatitis B virus [2]) [µM]
Cc1c(C(=O)Nc2ccc(F)cc2)sc(N)c1C(N)=O	> 100	Active	
Cc1c(C(=O)Nc2cc(F)c(F)c(Cl)c2)sc(N)c1C#N		inactive	
Cc1c(C(=O)Nc2ccccc2)sc2[nH]c(CS(=O)(=O)c3ccccc3)nc(=O)c12		inactive	
Cc1c(C(=O)Nc2ccc(F)c(F)c2)sc(N)c1C(=O)Nc1ccccc1	26	Active	
Cc1cc(NC(=O)c2sc(N)c(C(=O)Nc3ccc(F)c(C)c3)c2C)ccc1F		inactive	
Cc1c(C(=O)Nc2ccccc2)sc(NC(=O)c2cc(Cl)cc(Cl)c2)c1C(N)=O	49.5	Active	
Cc1c(C(=O)Nc2ccccc2)sc2[nH]c(-c3ccc(F)c(F)c3)nc(=O)c12		inactive	
Cc1c(C(=O)Nc2ccccc2)sc(N)c1C(=O)Nc1ccc(F)c(F)c1	40	Active	
CCOC(=O)c1c(N)sc(C(=O)Nc2ccc(F)c(C)c2)c1C	> 100	Active	
Cc1c(C(=O)Nc2ccc(Cl)c(C(F)(F)F)c2)sc(N)c1C(N)=O	72	Active	
Cc1c(C(=O)Nc2ccccc2)sc(NC(=O)N2CCOCC2)c1C(N)=O		inactive	
Cc1cc(NC(=O)c2sc(N)c(C#N)c2C)ccc1F	96	Active	
Cc1c(C(=O)Nc2ccccc2)sc(N)c1C(=O)Nc1ccccc1	> 100	Active	
Cc1c(C(=O)Nc2ccc(F)c(F)c2)sc(N)c1C(=O)Nc1ccc(F)c(F)c1	17	Active	
Cc1c(C(=O)Nc2ccccc2)sc(NC(=O)c2csc([N+](=O)[O-])c2)c1C(N)=O	> 100	Active	
NC(=O)c1c(N)sc2c1CCN(C(=O)c1ccccc1)C2		inactive	
Cc1c(C(=O)Nc2ccccc2)sc(-n2cnnn2)c1C(N)=O		inactive	
Cc1c(C(=O)Nc2ccc(C#N)cc2)sc(N)c1C(N)=O		inactive	
